Source: PubChem BioAssay (several laboratories)
PMI act hi M6P = increases human PMI activity with near-saturating mannose 6-phosphate; P34949; coupled PMI enzyme assay, resazurin fluorescence, 20 min; stronger effect = higher value; 1 = untreated enzyme, 0 = substrate-free blank; activation factor at 20 µM; 190,000 tested, 0.34% active;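 active means activation factor of 2 or more at 20 µM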
Target sequence (P34949 whole entry, looked up): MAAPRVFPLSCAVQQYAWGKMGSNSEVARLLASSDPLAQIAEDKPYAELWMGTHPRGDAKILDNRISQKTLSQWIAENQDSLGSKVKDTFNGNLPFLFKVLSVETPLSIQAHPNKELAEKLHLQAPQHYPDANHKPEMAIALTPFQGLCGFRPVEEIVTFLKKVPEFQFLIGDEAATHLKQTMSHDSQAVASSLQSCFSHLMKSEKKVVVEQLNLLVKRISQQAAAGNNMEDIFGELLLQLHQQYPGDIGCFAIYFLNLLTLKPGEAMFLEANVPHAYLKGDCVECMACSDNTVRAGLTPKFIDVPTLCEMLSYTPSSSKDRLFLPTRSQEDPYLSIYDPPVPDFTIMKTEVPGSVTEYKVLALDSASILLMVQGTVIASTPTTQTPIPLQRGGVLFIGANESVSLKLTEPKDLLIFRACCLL
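Test system: human phosphomannose isomerase with PGI, G6PDH, diaphorase coupling enzymes / Doses: 20 µM compound, 1% DMSO / Times: enzyme reaction with compound 20 min at room temperature / Measured by: Diaphorase-driven resazurin-to-resorufin fluorescence, excitation 544, emission 590 nm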
L major viab = reduces viability of Leishmania major promastigotes. resazurin fluorescence viability. inhibition, % at 10 µM. 200,000 tested, 9% active; in the data active means inhibition above about 50%;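 further: promastigotes grown with compound for 44 hours at 28 °C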
HCT116 bCat-KO = beta-catenin-lacking colon tumor cell growth suppression; AID 818; 140,000 tested, 1.5% active; viability, % at 10 µM; HCT116 beta-catenin knockout viability, CellTiter-Glo, 60 h; stronger effect = lower value;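 active means viability at or under a set limit, the compound median less 4 SD, cut at about 6% in these data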
HCT116 PTEN-null = growth suppressors of cells with PTEN tumor suppressor deletion; HCT116 PTEN-null viability, CellTiter-Glo, 60 h; stronger effect = lower value; viability, % at 10 µM; 140,000 tested, 1.2% active; AID 827;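 active means viability at or below a set limit, 4 SD under the median of all tested compounds, cut at about 3.7% in these data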;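 further: PTEN knockout HCT116 line with beta catenin targeted HCT116 as companion control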
PMI activator = increases human mannose-6-phosphate isomerase activity; 190,000 tested, 0.005% active; P34949; activation factor at 20 µM; purified human PMI, coupled resazurin fluorescence, 20 min; stronger effect = higher value; 1 = vehicle control, 0 substrate-free wells;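 active means activation factor of 2 or more at 20 µM, relative to plate controls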
Of the large screens only hits and unclear results are named; the others gave an inactive call. Shown are actives, neighbours in structure and some others; about 9.6% of the full set was active somewhere.

O=c1c(Cl)c(NCc2ccc(F)cc2)cnn1C12CC3CC(CC(C3)C1)C2	L major viab 73
O=[N+]([O-])c1cc(/C=N/Nc2nc3ccccc3[nH]2)c(O)cc1O	L major viab 99, HCT116 bCat-KO 5.2
COc1ccc(NC(=S)N(CCCN2CCC(C)CC2)Cc2cccs2)cc1Cl	L major viab 99.2 (no result: HCT116 bCat-KO, HCT116 PTEN-null)
CC(O)CNCCCOc1ccccc1OCc1ccccc1 (stereo not drawn)	L major viab 98.9 (no result: HCT116 bCat-KO, HCT116 PTEN-null)
O=C(Nc1ccc(F)cc1)N1CCN2C(=O)c3ccccc3C12c1ccccc1 (stereo not drawn)	none
COc1ccc(-n2ncc3c(NCCN4CCOCC4)ncnc32)cc1	L major viab 92
COc1cccc(C2C(C(=O)c3cc4ccccc4o3)=C(O)C(=O)N2CCN(C)C)c1OC (stereo not drawn)	none (no result: PMI act hi M6P, HCT116 bCat-KO, HCT116 PTEN-null, PMI activator)
O=C(CN1CCN(c2ccccn2)CC1)Nc1cccc(S(=O)(=O)N2CCCC2)c1	none (no result: HCT116 bCat-KO, HCT116 PTEN-null)
COc1ccc(NC(=O)COC(=O)CC2CC3CCC2C3)c([N+](=O)[O-])c1 (stereo not drawn)	none
CC1CC1C(=O)OCC(=O)Nc1ccc2[nH]c(=O)[nH]c2c1 (stereo not drawn)	none (no result: HCT116 bCat-KO, HCT116 PTEN-null)
CCN(CC(=O)NCc1cccs1)C(=O)CCc1c[nH]c2ccccc12	none (no result: HCT116 bCat-KO, HCT116 PTEN-null)
CC(=O)c1ccc(NC(=O)Nc2ccccc2)cc1	none
CCc1ccc(NC(=O)CSc2nnc(-c3cccs3)n2CC)cc1	none
Cc1ccc(NCCC(=O)c2cccc([N+](=O)[O-])c2)cc1	L major viab 100
CC(=O)Nc1ccc(Nc2nc(C)c([N+](=O)[O-])c(Nc3ccccc3)n2)cc1	L major viab 91.2
Cc1ccc(S(=O)(=O)Nc2cccc3cccnc23)cc1	L major viab 100, HCT116 bCat-KO 1.6, HCT116 PTEN-null 1.6
CCN(CC)S(=O)(=O)c1ccc(N=NC2=C(O)CC(C)(C)CC2=O)cc1	L major viab 79.6
COc1cc(C=O)ccc1OCCOCCOc1cc(C)ccc1Cl	L major viab 73
Cc1ccc(C(c2nnnn2C2CCCCC2)N2CCN3CCCC3C2)cc1 (stereo not drawn)	none
Cc1ccc(C)c(S(=O)(=O)N2CCN(C(C(=O)Nc3ccc(F)cc3)c3ccccc3)CC2)c1 (stereo not drawn)	L major viab 56
CN(C)c1cccc(C(=O)OCC(=O)NCC2CCCO2)c1 (stereo not drawn)	none
CCOc1ccc(N2C(=O)/C(=C\c3ccccc3OC)S(=O)(=O)C2c2cccc([N+](=O)[O-])c2)cc1 (stereo not drawn)	L major viab 50.0
Cc1cc(NC(=O)c2cc([N+](=O)[O-])cc([N+](=O)[O-])c2)n(-c2ccccc2)n1	L major viab 89.3
CO/N=C/NC(=O)N1OC[C@@H]2COc3ccc4ccccc4c3[C@@H]21	none
CCOC(=O)C(C)On1c(-c2ccc(Cl)cc2)nc2ccc([N+](=O)[O-])cc21 (stereo not drawn)	PMI act hi M6P 2
CC1CCC2(CC1)NC(=S)N(c1ccccc1)N2 (stereo not drawn)	PMI act hi M6P 2.2, L major viab 79
O=C(N/N=C/c1cc2c(cc1Br)OCO2)c1c[nH]c2ccccc12	L major viab 80.0 (no result: HCT116 bCat-KO, HCT116 PTEN-null)
O=C(O)C/C=C(/NC(=O)OCc1ccccc1)C(=O)OCc1ccccc1	PMI act hi M6P 2.8 (no result: HCT116 bCat-KO, HCT116 PTEN-null)
Cc1c(NC(=S)N/N=C\c2ccccc2O)c(=O)n(-c2ccccc2)n1C	none
CCc1ccc([C@@H]2C[C@H]3CN(Cc4ccccc4OC)C(=O)[C@]34CCCN24)cc1	none (no result: HCT116 bCat-KO, HCT116 PTEN-null)
CCN(CC)S(=O)(=O)c1ccc(N2CCN(c3cccc(OC)c3)CC2)c([N+](=O)[O-])c1	L major viab 100
C=CCOc1c(Cl)cc(/C=N/O)cc1OC	none
CCCc1cc(N2CCN(C(=O)c3ccco3)CC2)n2c(nc3ccccc32)c1C#N	L major viab 71
O=C(CNC(=O)c1cccc(Br)c1)N/N=C/c1cn[nH]c1-c1ccccc1	L major viab 67.1
CC(C)NC(=S)N/N=C1\CCCc2ccccc21	none (no result: HCT116 bCat-KO, HCT116 PTEN-null)
CC(=O)c1ccc(OCc2ccc(Oc3c(Cl)cccc3[N+](=O)[O-])cc2)cc1	none
CC(OC(=O)c1snc(C(=O)NC2CCCCC2)c1N)C(=O)NC1CCCCC1 (stereo not drawn)	none
Clc1ccc(CN2CCN(c3ccccc3)CC2)cn1	none (no result: HCT116 bCat-KO, HCT116 PTEN-null)
c1coc(-c2nc3nc4ccccc4nc3n2-c2ccc3c(c2)OCCO3)c1	L major viab 83.7
